The labels stand for the following.
B1: NELF-E aptamer (parent)
chain: CCCAACGACUGCCGAGCGAGAUUACGCUUGAGCGCCCCACUGAGGAUGCCCACGGGCGAUUGGGGCACGG

This data set covers variants of B1. The data set is described as follows: HiTS-RAP. Particulars: with NELF-E (Drosophila). A digest of the protocol:
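Kd came from weighted Hill fits to the first binding curve, with intensities normalised to sequencing intensity and averaged per sequence, keeping only fits whose variance was below 1,000,000. That curve was imaged on an Illumina GAIIx flowcell, where sequenced aptamer DNA templates with a T7 promoter and ter site had been transcribed in situ by T7 RNA polymerase and halted by GST-Tus (30 minutes, 37°C). Before each image, clusters equilibrated for 30 minutes at room temperature with NELF-E-mOrange at 0.064 to 1000 nM in HEPES binding buffer.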
In the case of U22G C35U, the Kd (commonly the free concentration of one partner at which half of the binding sites on the other are occupied at equilibrium, for simple one-to-one binding) was found to be 11.6 nM.

Regarding U22G C35G, the Kd is 6.38 nM.

U22G C35A: the Kd amounted to 7.18 nM.

For the variant G16U G26A, the Kd was found to be 4.92 nM.

As for G16U G26U, the Kd is 7.33 nM.

Consider G16A U41G, for which the Kd turned out to be 6.55 nM.

Take A21U A67G: the Kd worked out at 5.54 nM.

Regarding C17G A67G, the Kd came out at 5.71 nM.

Turning to U22G C37A, the Kd turned out to be 14.6 nM.

In the case of U22G C37G, the Kd worked out at 7.01 nM.

U22G C37U: the Kd is 12.7 nM.

As to U22G G55C, the dissociation constant (Kd) is 7.26 nM.

With U22G G55U, the Kd is 7.97 nM.

As to U22G G55A, the Kd is 8.23 nM.

Regarding G16U C17G, the Kd amounted to 5.95 nM.

In the case of G16U C17U, the Kd amounted to 6.11 nM.

For U22G C27U, the Kd is 4.34 nM.

As for U22G C27G, the Kd stood at 8.09 nM.

As to U22G C51U, the Kd amounted to 7.12 nM.

Turning to U22G C51A, the Kd turned out to be 8.46 nM.

As for G16A U29G, the Kd was 5.1 nM.

On to C17G G62A, for which the Kd was 28.8 nM.

Take A21U U22G: the Kd was 5.31 nM.

For C17U A24G, the Kd stood at 5.54 nM.

Turning to G16A U23G, the dissociation constant Kd stood at 6.04 nM.

Consider C17G C50U, for which the Kd worked out at 15.9 nM.

Turning to U22G U41C, the Kd amounted to 74.5 nM.

Take U22G U41A: the Kd turned out to be 81.8 nM.

U22G U41G: the Kd was 5.36 nM.

For the variant G16U G64A, the Kd came to 7.51 nM.

On to U22G G34U, for which the Kd is 5.88 nM.

In the case of U22G G34A, the dissociation constant (Kd) turned out to be 8.31 nM.

For A19G A43G, the Kd came out at 8.78 nM.

Take C17G A24G: the Kd worked out at 5.52 nM.

For the variant A19G U28C, the Kd came to 9.82 nM.

In the case of U22G G64C, the Kd turned out to be 6.91 nM.

As for U22G G64U, the Kd is 6.37 nM.

As to U22G G64A, the Kd was found to be 8.7 nM.

Turning to A19U A24G, the Kd was 5.61 nM.

Take U22G C53U: the Kd stood at 4.04 nM.

As for U22G C53A, the Kd was 4.91 nM.

C17G G20U: the Kd came to 6.58 nM.

Consider C17G G20A, for which the Kd was 5.92 nM.

On to G16U A31U, for which the Kd worked out at 6.75 nM.

Regarding G16U A31G, the Kd stood at 8.32 nM.

Regarding G16U U61A, the Kd was 33.3 nM.

Regarding G16U U61C, the Kd is 77.5 nM.

As for U22G G42A, the Kd is 49.8 nM.

As to A19G A24G, the Kd was 6.18 nM.

In the case of A19G A24U, the Kd was determined as 7.26 nM.

Turning to C17G A39G, the Kd worked out at 8.44 nM.

On to G16U C57U, for which the Kd came to 8.22 nM.

Turning to A19G G30A, the Kd was 4.57 nM.

As to G18A U41G, the Kd was found to be 4.87 nM.

On to G18A U29G, for which the Kd stood at 5.68 nM.

Regarding U22G C40U, the Kd amounted to 82.8 nM.

U22G C40G: the Kd amounted to 6.42 nM.

U22G U29G: the Kd came to 5.4 nM.

With U22G U29C, the Kd was determined as 5.92 nM.

Regarding U22G U29A, the Kd amounted to 5.82 nM.

In the case of U22G C38U, the Kd stood at 8.32 nM.

Turning to G16A A24G, the Kd stood at 6.88 nM.

For the variant G16U A52U, the Kd was 19.7 nM.

G16U A52G: the Kd worked out at 4.81 nM.

As for A19G G20A, the dissociation constant Kd was 6.4 nM.

Take A19G G20U: the dissociation constant (Kd) amounted to 6.34 nM.

For the variant C17G G34A, the Kd was 8.48 nM.

For the variant C17G G55U, the Kd is 7.51 nM.

C17G G55A: the Kd came out at 7.03 nM.

Take A21U C25G: the Kd worked out at 6.57 nM.

Consider U22C U23G, for which the dissociation constant Kd is 5 nM.

In the case of C17U U23G, the Kd came to 4.95 nM.

Take A19G A67U: the Kd is 5.89 nM.

A19G A67G: the Kd came out at 5.94 nM.

Turning to G16U A67U, the Kd was determined as 10.1 nM.

As to G16U A67G, the Kd turned out to be 5.58 nM.

Regarding G16A C17G, the Kd turned out to be 6.2 nM.

Turning to A19G C25U, the Kd is 6.25 nM.

As for A19G C25G, the Kd worked out at 5.29 nM.

For G20U, the Kd stood at 6.04 nM.

Consider G20C, for which the Kd came to 5.82 nM.

Regarding G20A, the dissociation constant (Kd) was determined as 5.25 nM.

U22G G30U: the Kd amounted to 6.56 nM.

As for U22G G30A, the Kd stood at 5.32 nM.

Take G16U G55A: the Kd amounted to 7.53 nM.

For G16U G55U, the Kd was 8.69 nM.

On to U22A U23G, for which the Kd came out at 5.34 nM.

As to A21U A24G, the Kd was 5 nM.

Turning to G20A A21G, the Kd amounted to 7.05 nM.

Regarding A21G U41G, the Kd was found to be 6.21 nM.

Take C17G C57U: the Kd came to 5.45 nM.

With G20A A24G, the Kd was 6.46 nM.

As for U22G A59G, the Kd is 76.4 nM.

For the variant U22G A59U, the dissociation constant Kd stood at 97.1 nM.

C17U U22G: the Kd came out at 4.67 nM.

On to A19U U23G, for which the Kd came out at 6.66 nM.

For the variant A21G U22G, the Kd came out at 5.72 nM.

For the variant C17U U29G, the Kd turned out to be 5.35 nM.

As to U22C U47A, the Kd came to 10.5 nM.

Turning to A19G G26A, the Kd was 4.12 nM.

On to G16U G63A, for which the Kd came out at 15.2 nM.

Consider U22G C66A, for which the Kd came to 4.13 nM.

Take U22G C66U: the Kd was found to be 5.67 nM.

For the variant G16U G20U, the Kd is 7.39 nM.

Regarding C17G C36U, the Kd was 9.05 nM.

With A19C, the Kd was determined as 4.44 nM.

Turning to A19G, the Kd is 5.18 nM.

Take A19U: the Kd was determined as 5.02 nM.

As to A21G A46G, the Kd turned out to be 39.1 nM.

On to U22G G65A, for which the Kd stood at 5.12 nM.

Take U22G G65C: the Kd stood at 13.4 nM.

Take U22G G65U: the Kd was 6.22 nM.

Regarding U22G G56A, the Kd is 8.77 nM.

Take U22G G56U: the Kd is 5.99 nM.

As for U22G A52G, the Kd was 4.99 nM.

As to U22G A52C, the Kd is 6.52 nM.

As for U22G A52U, the Kd came out at 17.5 nM.

For the variant G16U G42A, the Kd was 36.6 nM.

For C17G U22G, the Kd stood at 4.82 nM.

With C17G U22C, the Kd is 5.02 nM.

For the variant U22G G26U, the Kd amounted to 4.84 nM.

With U22G G26A, the Kd was 5.64 nM.

A19U U29G: the Kd is 5.71 nM.

G20U A39G: the Kd turned out to be 10.9 nM.

On to U22C A24G, for which the Kd was 6.97 nM.

Regarding G16U U29C, the Kd was found to be 6.55 nM.

G16U U29G: the Kd amounted to 6.38 nM.

As to A19G U29C, the Kd was found to be 6.11 nM.

A19G U29G: the Kd was found to be 5.87 nM.

For A19G U29A, the Kd is 3.96 nM.

As to A21U U29G, the Kd was found to be 5.33 nM.

Consider C17G G26A, for which the Kd was 5.44 nM.

As to G20U A24G, the Kd turned out to be 6.87 nM.

As to A19G A59G, the Kd was found to be 36.8 nM.

For C17G G64A, the Kd was found to be 6.78 nM.

For G20U U23G, the Kd was 6.37 nM.

Turning to G16U C37U, the Kd was 21.9 nM.

Take C17U U41G: the Kd was found to be 5.63 nM.

As to A21G U29G, the Kd came to 5.79 nM.

Take A19U A21U: the equilibrium dissociation constant (Kd) was determined as 6.8 nM.

Regarding U22G G48A, the Kd turned out to be 9.21 nM.

Take U22G G48U: the Kd turned out to be 9.66 nM.

Regarding G20A U41G, the Kd was 5.24 nM.

As for A19G U61A, the Kd was determined as 24.3 nM.

With A21C, the Kd was found to be 5.33 nM.

Turning to A21G, the Kd was 5.04 nM.

For the variant A21U, the Kd amounted to 5.14 nM.

As to G18U U23G, the Kd is 6.43 nM.

U22G G63U: the Kd is 14 nM.

Turning to U22G G63C, the Kd was 39.6 nM.

U22G G63A: the equilibrium dissociation constant (Kd) worked out at 14.9 nM.

As to C17G A31G, the Kd was found to be 5.92 nM.

With G20U A59G, the Kd stood at 19.9 nM.

In the case of C17U A43G, the Kd was 20.5 nM.

U22G C49U: the Kd turned out to be 24.7 nM.

For the variant C17G G18C, the Kd stood at 6.41 nM.

In the case of C17G G18U, the Kd stood at 6.33 nM.

C17G G18A: the Kd turned out to be 6.63 nM.

As for G18A G26A, the Kd came to 6.84 nM.

In the case of G18A G20U, the Kd turned out to be 8.6 nM.

For the variant U22G C50A, the equilibrium dissociation constant (Kd) was determined as 19.3 nM.

Regarding U22G C50U, the Kd was 12.9 nM.

For the variant U22G C50G, the Kd was 7.97 nM.

With G16U G56A, the Kd is 13.2 nM.

For G20U A46G, the Kd amounted to 47.1 nM.

As for U22G C57U, the Kd is 6.19 nM.

As for G16A U22G, the Kd is 6.17 nM.

(Values after the RNAGym collection of RNA variant scans (doi:10.1038/nmeth.2970).)
